# Laboratory results taken from ChEMBL document CHEMBL1143811, “Bis-acridines as lead antiparasitic agents: structure-activity analysis of a discrete compound library in vitro” (Antimicrob Agents Chemother, 2007).
# Active and inactive are the calls of the source. The calls are words filed in the database; no cut-off is given here.
# Legend:
# Plasmodium falciparum [1] = experiment: Antimalarial activity against chloroquine-resistant Plasmodium falciparum FcB1R after 72 hrs; format: functional, organism-based
# Leishmania donovani = experiment: Antileishmanial activity against Leishmania donovani MHOM/SD/00/1S-2D promastigotes assessed as parasite death at 10 uM after 72 hrs; format: functional
# Summary of the method: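 Promastigotes seeded at 1.5 x 10^5 cells/ml in medium 199 with 10% heat-inactivated FBS. Compound added at a final 10 µM, in triplicate, in sealed flasks at 27°C for up to 7 days. Aliquots taken daily and viability read by CellTiter-Glo luminescence. Result given as percent reduction in viability relative to DMSO-treated cultures. Controls were K11777 or amphotericin B at 10 µM.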
# Entamoeba histolytica = experiment: Antimicrobial activity against Entamoeba histolytica HM1 IMSS trophozoites after 48 hrs; format: functional, organism-based; conditions: 60 h, in the assay text read “60 hrs” for “48 hrs”
# Summary of the method: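 Trophozoites were grown axenically in TYI-S-33 with 10% bovine adult serum and seeded at ~10^4 cells/well. Compound (range up to 10 µM) was added to 48-h log-phase cultures, then incubated 60 h at 37°C under anaerobic conditions. Viability was read by CellTiter-Glo luminescence. EC50 came from quadruplicate wells in two independent experiments.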
# Trichomonas vaginalis = experiment: Antimicrobial activity against Trichomonas vaginalis G3 assessed as parasite death at 10 uM after 24 hrs; format: functional
# Summary of the method: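 G3 strain grown in Diamond's medium at 37°C. Assay culture set up as 0.5 ml dense culture diluted into 5.0 ml complete medium. Compound at a final 10 µM for 24 h at 37°C. Motile cells counted by hemocytometer. Result is percent dead parasites relative to DMSO-treated cultures, from five separate experiments. Controls were untreated, DMSO and metronidazole.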
# [2] = (§1) Cytotoxicity against human HL60 cells; format: cell-based, HL-60; conditions: human, HL-60 cells; read-out: MIC
# Summary of the method: (§2)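 Bloodstream-form T. b. brucei in Baltz medium (~10^4/ml) and HL-60 cells in RPMI 1640 (~10^5/ml), both with 16.7% FBS, were exposed 48 h at 37°C in 5% CO2 to compound up to 10 µM in 1% final DMSO. Live cells were hemocytometer-counted, by motility (trypanosomes) or trypan blue exclusion (HL-60). EC50 was taken by regression versus DMSO cultures from three experiments. MIC was the lowest fully lethal concentration, judged microscopically.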
# HL-60 = experiment: as §1; format: cell-based; conditions: Homo sapiens, HL-60; summary of the method: as §2
# [3] = Selectivity index, ratio of MIC for HL60 cells to MIC for Trypanosoma brucei brucei clone 427-221a; format: functional, HL-60; summary of the method: as §2
# [4] = Cytotoxicity against BALB/c mouse peritoneal macrophages at 10 uM after 48 hrs hrs; format: cell-based; conditions: macrophage
# [5] = tested on: Trypanosoma brucei brucei; experiment: Antimicrobial activity against Trypanosoma brucei brucei clone 427-221a after 48 hrs; format: functional, organism-based; summary of the method: as §2
# Plasmodium falciparum [6] = experiment: Antimicrobial activity against chloroquine-sensitive Plasmodium falciparum 3D7 after 72 hrs; format: functional, organism-based; conditions: 3D7, 72 h
# [7] = Selectivity index, ratio of EC50 for HL60 cells to EC50 for Trypanosoma brucei brucei clone 427-221a; format: functional, HL-60; summary of the method: as §2
# MRC5 = experiment: Toxicity against human MRC5 cells at 3.13 uM; format: cell-based; conditions: mrc5, 3.13 µM
# Plasmodium falciparum [8] = experiment: Antimicrobial activity against chloroquine-resistant Plasmodium falciparum W2 after 72 hrs; format: functional, organism-based; conditions: W2, 72 h
# Leishmania major [9] = experiment: Antileishmanial activity against Leishmania major MHOM/IL/81/FE/BNI amastigotes after 48 hrs at 1 uM; format: functional, organism-based
# Summary of the method: (§3)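 Peritoneal macrophages from BALB/c mice (6-8 wk) adhered 2 h at 37°C, infected 24 h with stationary-phase L. major promastigotes at 10:1 parasite:macrophage, washed, then exposed 48 h to compound at 0.0001 to 10 µM. Intracellular amastigotes stained with acridine orange/ethidium bromide and counted by fluorescence microscopy; percent amastigotes cleared versus DMSO-treated cultures; three repeats.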
# [10] = tested on: Trypanosoma brucei brucei; experiment: Antimicrobial activity against Trypanosoma brucei brucei clone 427-221a at 1.56 uM; format: functional
# Leishmania major [11] = experiment: Antileishmanial activity against Leishmania major MHOM/IL/81/FE/BNI amastigotes after 48 hrs; format: functional, organism-based; summary of the method: as §3
# Schistosoma mansoni [12] = experiment: Antimicrobial activity against Schistosoma mansoni assessed as worm vitality at 6 uM after 4 hrs; format: functional, organism-based
# Summary of the method: (§4)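 20-day-old worms were obtained by perfusion of BALB/c mice infected with 200 cercariae. About 20 worms/well were kept in Basch 169 with 10% bovine calf serum, preincubated 24 h at 37°C in 5% CO2, then exposed to 1, 3 or 6 µM. Vitality (feeding, flexing, gut peristalsis; death = nonmotile, shrunken, dark) was scored at 4 and 18 h in two experiments.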
# Schistosoma mansoni [13] = experiment: Antimicrobial activity against Schistosoma mansoni assessed as worm vitality at 3 uM after 4 hrs; format: functional, organism-based; summary of the method: as §4
Compound,EC50 (Plasmodium falciparum [1]),Activity (Leishmania donovani),EC50 (Entamoeba histolytica),Activity (Trichomonas vaginalis),MCC [2],EC50 (HL-60),Ratio [3],Activity [4],EC50 [5],MIC [5],EC50 (Plasmodium falciparum [6]),Ratio EC50 [7],Activity (MRC5),EC50 (Plasmodium falciparum [8]),Activity (Leishmania major [9]),Activity [10],EC50 (Leishmania major [11]),Activity (Schistosoma mansoni [12]),Activity (Schistosoma mansoni [13])
COc1ccc2nc3cc(Cl)ccc3c(NCCCCCCCCNc3c4ccc(Cl)cc4nc4ccc(OC)cc34)c2c1,19 nM,99%,500 nM,100%,10 µM,1650 nM,10,Toxic,8.6 nM,1 µM,115 nM,191,20%,124 nM,inactive,100%,,,
COc1ccc2nc3cc(Cl)ccc3c(NCCCCN(CCCNc3c4ccc(Cl)cc4nc4ccc(OC)cc34)C(=O)CNC(=O)[C@H](C)NC(=O)OC(C)(C)C)c2c1,,37%,5000 nM,53%,10 µM,270 nM,10,Toxic,2.4 nM,1 µM,314 nM,111,,341 nM,inactive,,,,
CCCN(CCCCNc1c2ccc(Cl)cc2nc2ccc(OC)cc12)CCCNc1c2ccc(Cl)cc2nc2ccc(OC)cc12,,99%,5000 nM,90%,10 µM,491 nM,10,Toxic,1.4 nM,1 µM,120 nM,348,,319 nM,inactive,,,,
CCN(CC)CCCC(C)Nc1ccnc2cc(Cl)ccc12 (centres undefined) [CHLOROQUINE],,,,,,,,,,,10 nM,,,293 nM,,,,,
COc1ccc2nc3cc(Cl)ccc3c(NCCCCNCCCCCNCCCNc3c4ccc(Cl)cc4nc4ccc(OC)cc34)c2c1,,98%,5000 nM,66%,10 µM,270 nM,10,Toxic,1.9 nM,1 µM,125 nM,140,,129 nM,,,600 nM,Active,
CCN(CC)CCCC(C)Nc1c2ccc(Cl)cc2nc2ccc(OC)cc12 (centres undefined) [QUINACRINE],,,,,,,,,,,11 nM,,,33 nM,,,,,
C[C@@H]1[C@H](O)[C@@H](C)/C=C/C=C/C=C/C=C/C=C/C=C/C=C/[C@H](O[C@@H]2O[C@H](C)[C@@H](O)[C@H](N)[C@@H]2O)C[C@@H]2O[C@](O)(C[C@@H](O)C[C@@H](O)[C@H](O)CC[C@@H](O)C[C@@H](O)CC(=O)O[C@H]1C)C[C@H](O)[C@H]2C(=O)O [AMPHOTERICIN B],,100%,,,,,,,,,,,,,,,,,
O=C(C1CCCCC1)N1CC(=O)N2CCc3ccccc3C2C1 (centres undefined),,,,,,,,,,,,,,,,,,Active,
COc1ccc2nc3cc(Cl)ccc3c(NCCCCCCCCCCNc3c4ccc(Cl)cc4nc4ccc(OC)cc34)c2c1,57 nM,96%,500 nM,100%,10 µM,3140 nM,10,Toxic,25 nM,1 µM,95 nM,125,0%,116 nM,inactive,100%,,,
Nc1nc(N)nc(Nc2ccc([As]3SCC(CO)S3)cc2)n1 (centres undefined) [MELARSOPROL],,,,,100 µM,4270 nM,>1000,,16 nM,0.1 µM,,267,,,,,,,
COc1ccc2nc3cc(Cl)ccc3c(NCCCN3CCN(CCCNc4c5ccc(Cl)cc5nc5ccc(OC)cc45)CC3)c2c1,17 nM,46%,5000 nM,10%,10 µM,1480 nM,100,Toxic,1.8 nM,0.1 µM,64 nM,836,0%,112 nM,inactive,60%,,,
COc1ccc2nc3cc(Cl)ccc3c(NCCCN(C)CCCNc3c4ccc(Cl)cc4nc4ccc(OC)cc34)c2c1,,99%,500 nM,92%,10 µM,1180 nM,100,,0.9 nM,0.1 µM,790 nM,1326,,1080 nM,,,6000 nM,Active,Active
COc1ccc2nc3cc(Cl)ccc3c(NCCCCNCCCNc3c4ccc(Cl)cc4nc4ccc(OC)nc34)c2n1,,99%,500 nM,85%,7 µM,119 nM,70,Toxic,1.4 nM,0.1 µM,29 nM,86,,34 nM,inactive,,,Active,
COc1ccc2nc3cc(Cl)ccc3c(NCCNCCNc3c4ccc(Cl)cc4nc4ccc(OC)cc34)c2c1,63 nM,47%,5000 nM,0%,> 10 µM,9470 nM,>1,Toxic,218 nM,10 µM,618 nM,43,100%,791 nM,inactive,100%,,,
COc1ccc2nc3cc(Cl)ccc3c(NCCCNCCCNCCCNc3c4ccc(Cl)cc4nc4ccc(OC)cc34)c2c1,,73%,5000 nM,0%,10 µM,142 nM,10,,1.4 nM,1 µM,121 nM,98,,147 nM,,,3000 nM,Active,
COc1ccc2nc3cc(Cl)ccc3c(NCCCCN(CCCNc3c4ccc(Cl)cc4nc4ccc(OC)cc34)C(=O)[C@H](C)NC(=O)OC(C)(C)C)c2c1,330 nM,49%,5000 nM,95%,10 µM,1650 nM,10,Toxic,3.5 nM,1 µM,598 nM,469,0%,629 nM,inactive,100%,,,
COc1ccc2nc3cc(Cl)ccc3c(NCCCCN(CCCNc3c4ccc(Cl)cc4nc4ccc(OC)cc34)C(=O)CNC(=O)[C@H](C)N)c2c1,,16%,5000 nM,0%,> 10 µM,491 nM,>1,Toxic,6.4 nM,10 µM,716 nM,77,,823 nM,,,700 nM,,
COc1ccc2nc3cc(Cl)ccc3c(NCCCCCCCCNc3c4ccc(Cl)cc4nc4ccc(OC)nc34)c2n1,,42%,5000 nM,59%,> 10 µM,26300 nM,>10,Toxic,31 nM,1 µM,62 nM,859,,69 nM,inactive,,,,
